Measured values as given in ChEMBL document CHEMBL1142860, “Potent antitubulin tumor cell cytotoxins based on 3-aroyl indazoles” (J Med Chem, 2007).
pIC50: −log10 of the molar value.

Columns and labels:
[1] = Antiproliferative activity against drug sensitive Messa cell line by Alamar Blue assay; format: functional, cell-based; details: Homo sapiens, MES-SA
Method in brief: (§1)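 Cells in exponential growth seeded at 4000–6000 per well, held 24 h at 37 °C, 5% CO2 before compound; T0 population read by AlamarBlue at time of addition. Compounds in DMSO diluted into complete medium; 72 h exposure at 37 °C, 5% CO2. Viable cells quantified with AlamarBlue; IC50 as 50% growth inhibition; triplicate.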

ACHN = assay: Antiproliferative activity against drug resistant ACHN cell line expressing MDR1 by Alamar Blue assay; format: functional, cell-based; details: Homo sapiens; method in brief: as §1
HCT-15 = assay: Antiproliferative activity against drug resistant HCT15 cell line expressing MDR1 by Alamar Blue assay; format: functional, cell-based; details: Homo sapiens; method in brief: as §1
NCI-H69 = assay: Antiproliferative activity against drug sensitive NCI-H69 cell line by Alamar Blue assay; format: functional, cell-based; details: Homo sapiens; method in brief: as §1
[2] = Antiproliferative activity against drug resistant Messa/DX5 cell line expressing MDR1 by Alamar Blue assay; format: functional, cell-based; details: Homo sapiens, MES-SA/Dx5; method in brief: as §1
H69AR = assay: Antiproliferative activity against drug resistant H69AR cell line expressing MRP1 by Alamar Blue assay; format: functional, cell-based; details: Homo sapiens; method in brief: as §1
NCI-H460 = assay: Inhibition of proliferation of human H460 cells; format: functional, cell-based; method in brief: as §1
HT-29 = assay: Cytotoxicity against human HT29 cells; format: cell-based
Method in brief: (§2)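 Exponentially growing cells seeded at 4000–6000 per well and incubated 24 h (37 °C, 5% CO₂) before dosing. Cell population at time of drug addition (T₀) measured by AlamarBlue. Compounds dissolved in DMSO, diluted in complete medium, and exposed for 72 h. Viable cells quantified by AlamarBlue. IC₅₀ is 50% growth inhibition. Assays run in triplicate.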

HeLa = assay: Cytotoxicity against human HeLa cells; format: cell-based; method in brief: as §1
PC-3 = assay: Cytotoxicity against human PC3 cells; format: cell-based; method in brief: as §2
Tubulin [3] = assay: Displacement of [3H]colchicine from tubulin in HeLa cells; format: cell-based, Homo sapiens
Method in brief: (§3)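 Purified tubulin (bovine brain, HeLa or MCF-7 source) preincubated with compound 10 min at 37 °C, then [3H]colchicine added and incubated a further 30 min at 37 °C. Samples spotted on DE81 filters, washed three times to remove unbound label; bound [3H]colchicine counted by scintillation.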

[4] = Inhibition of bovine tubulin polymerization; design: species or system Bos taurus
Method in brief: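 Purified bovine tubulin incubated with compound in buffer with 10% glycerol using a commercial kit; microtubule formation followed as rise in fluorescence intensity of the reaction mixture; IC50 from concentration-dependent inhibition.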

Tubulin [5] = assay: Displacement of [3H]colchicine from tubulin in MCF7 cells; format: cell-based, Homo sapiens; method in brief: as §3
Bos taurus = species: Bos taurus; assay: (§4) Displacement of [3H]colchicine from tubulin in bovine brain at 500 nM; method in brief: as §3
[6] = as §4; design: species or system Bos taurus; method in brief: as §3

SMILES | pIC50 (ACHN) | pIC50 (HCT-15) | pIC50 (NCI-H69) | pIC50 (NCI-H460) | pIC50 [1] | pIC50 [2] | pIC50 (H69AR) | further results
COc1cc(C(=O)c2n[nH]c3c(CCCO)c(OC)ccc23)cc(OC)c1OC |  |  |  | 6.55 |  |  |  | 
COc1cc(C(=O)c2n[nH]c3c(C#C[C@@H](C)O)c(OC)ccc23)cc(OC)c1OC |  |  |  | 7.54 |  |  |  | 
COc1cc(C(=O)c2n[nH]c3c(C#CCCCO)c(OC)ccc23)cc(OC)c1OC |  |  |  | 8.10 |  |  |  | 
COc1ccc(/C=C\c2cc(OC)c(OC)c(OC)c2)cc1O [COMBRETASTATIN A4] | 8.80 | 8.60 | 8.77 | 8.00 | 8.80 | 8.85 | 8.60 | pIC50 (HT-29): < 6.00; pIC50 (HeLa): 8.57; pIC50 (PC-3): 8.49
COc1cc2c(c(OC)c1OC)-c1ccc(OC)c(=O)cc1[C@@H](NC(C)=O)CC2 [COLCHICINE] | 7.40 | 7.00 |  |  | 8.20 | 7.20 |  | 
COc1cc(C(=O)c2n[nH]c3c(C#CCCO)c(OC)ccc23)cc(OC)c1OC |  |  |  | 7.85 |  |  |  | 
COc1cc(C(=O)c2n[nH]c3c(C#CC(C)(C)O)c(OC)ccc23)cc(OC)c1OC |  |  |  | 6.71 |  |  |  | 
COc1cc(C(=O)c2n[nH]c3c(C#CCN)c(OC)ccc23)cc(OC)c1OC |  |  |  | 6.61 |  |  |  | 
COc1cc(C(=O)c2n[nH]c3c(C#C[C@H](C)O)c(OC)ccc23)cc(OC)c1OC |  |  |  | 7.85 |  |  |  | 
CC(=O)O[C@H]1C(=O)[C@@]2(C)[C@H]([C@H](OC(=O)c3ccccc3)[C@]3(O)C[C@H](OC(=O)[C@H](O)[C@@H](NC(=O)c4ccccc4)c4ccccc4)C(C)=C1C3(C)C)[C@]1(OC(C)=O)CO[C@@H]1C[C@@H]2O [PACLITAXEL] | 7.60 | 7.10 | 8.72 |  | 8.80 | < 6.00 | 8.60 | 
C#Cc1c(OC)ccc2c(C(=O)c3cc(OC)c(OC)c(OC)c3)n[nH]c12 | 8.80 |  | 8.60 | 8.52 | 8.72 | 8.41 | 8.66 | pIC50 (HT-29): 8.77; pIC50 (HeLa): 8.64; pIC50 (PC-3): 8.52

Second part, led by results:

pIC50 (ACHN) | pIC50 (HCT-15) | pIC50 (NCI-H69) | pIC50 (NCI-H460) | SMILES | pIC50 [1] | pIC50 [2] | pIC50 (H69AR) | further results
7.60 | 7.10 | 8.80 |  | CC[C@]1(O)C[C@@H]2CN(CCc3c([nH]c4ccccc34)[C@@](C(=O)OC)(c3cc4c(cc3OC)N(C)[C@H]3[C@@](O)(C(=O)OC)[C@H](OC(C)=O)[C@]5(CC)C=CCN6CC[C@]43[C@@H]65)C2)C1 [VINBLASTINE] | 8.80 | 8.05 | 8.80 | 
 |  |  | 7.89 | COc1cc(C(=O)c2n[nH]c3c(/C=C\CO)c(OC)ccc23)cc(OC)c1OC |  |  |  | 
7.20 | < 6.40 | 7.00 |  | COc1cccc2c1C(=O)c1c(O)c3c(c(O)c1C2=O)C[C@@](O)(C(C)=O)C[C@@H]3O[C@H]1C[C@H](N)[C@H](O)[C@H](C)O1 [DAUNORUBICIN] | 7.70 | < 6.40 | < 6.00 | 
8.80 | 8.72 | 8.80 | 8.10 | COc1cc(C(=O)c2n[nH]c3c(C#CCO)c(OC)ccc23)cc(OC)c1OC | 8.77 | 8.74 | 8.59 | pIC50 (Tubulin [3]): 7.34; pIC50 [4]: 5.22; pIC50 (HT-29): 9.00; pIC50 (HeLa): 9.10; pIC50 (Tubulin [5]): 6.62; Activity (Bos taurus): 70%; pIC50 [6]: 6.30; pIC50 (PC-3): 9.00
 |  |  | 7.80 | COc1ccc2c(C(=O)c3cc(OC)c(OC)c(OC)c3)c[nH]c2c1 |  |  |  | 
 |  |  | < 6.00 | CC#Cc1c(OC)ccc2c(C(=O)c3cc(OC)c(OC)c(OC)c3)c[nH]c12 |  |  |  | 
8.80 | 8.72 | 8.80 | 9.00 | CC#Cc1c(OC)ccc2c(C(=O)c3cc(OC)c(OC)c(OC)c3)n[nH]c12 | 8.80 | 8.72 | 8.60 | pIC50 (HT-29): 8.52; pIC50 (HeLa): 9.05; pIC50 (PC-3): 8.96
